Values joined by “and” are separate entries in the source; they are usually repeats but may differ in a detail not shown here. Identical values can stand only once. Like-named read-outs stand apart in the source and are kept apart here.
Tests used:
[1] = system: SN12C; test: cells; format: cell-based; conditions: 10^−5 M, 48 h
[2] = system: RPMI-8226; test: cells; format: cell-based; conditions: RPMI-8226, 10^−5 M, 48 h
[3] = system: SK-MEL-5; test: cells; format: cell-based; conditions: SK-MEL-5, 10^−5 M, 48 h
[4] = target: ERK1 (Homo sapiens, UniProt P27361); test: in vitro radioactive kinase assay, Ets-1 phosphorylation by ERK1; format: biochemical
Chain of ERK1 (P27361 whole entry, species assumed): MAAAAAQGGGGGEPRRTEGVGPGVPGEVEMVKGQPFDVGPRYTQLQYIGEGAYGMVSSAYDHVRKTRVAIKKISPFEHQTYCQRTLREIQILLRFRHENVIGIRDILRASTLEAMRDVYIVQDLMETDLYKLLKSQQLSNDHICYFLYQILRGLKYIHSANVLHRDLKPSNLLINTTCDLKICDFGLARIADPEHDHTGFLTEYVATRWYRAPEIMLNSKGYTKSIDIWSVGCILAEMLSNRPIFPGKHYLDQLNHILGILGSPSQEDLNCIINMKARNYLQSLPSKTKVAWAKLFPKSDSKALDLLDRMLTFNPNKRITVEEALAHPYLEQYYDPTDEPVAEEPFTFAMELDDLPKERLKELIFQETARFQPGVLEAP
Method in brief: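 Radiometric assay at 28–30 °C in 25 mM HEPES pH 7.5, 50 mM KCl, 0.1 mM EDTA/EGTA, 2 mM DTT, 11 mM MgCl2, 10 μg mL−1 BSA and 5% DMSO (final). 2 nM activated ERK1 was used with 10 μM His-Ets-1 (1–138). Reactions were started with [γ-32P]ATP (10 or 100 μM). IC50 came from fitting rate versus inhibitor concentration to a hyperbolic decay equation.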

[5] = system: NCI-H23; test: cells; format: cell-based; conditions: NCI-H23, 10^−5 M, 48 h
[6] = system: SF-295; test: cells; format: cell-based; conditions: SF-295, 10^−5 M, 48 h
[7] = system: K-562; test: cells; format: cell-based; conditions: K-562, 10^−5 M, 48 h
[8] = system: HCT-15; test: cells; format: cell-based; conditions: HCT-15, 10^−5 M, 48 h
[9] = target: JNK2 (Homo sapiens, UniProt P45984); test: in vitro kinase assay, GST-c-Jun; format: biochemical
Chain of JNK2 (P45984 whole entry): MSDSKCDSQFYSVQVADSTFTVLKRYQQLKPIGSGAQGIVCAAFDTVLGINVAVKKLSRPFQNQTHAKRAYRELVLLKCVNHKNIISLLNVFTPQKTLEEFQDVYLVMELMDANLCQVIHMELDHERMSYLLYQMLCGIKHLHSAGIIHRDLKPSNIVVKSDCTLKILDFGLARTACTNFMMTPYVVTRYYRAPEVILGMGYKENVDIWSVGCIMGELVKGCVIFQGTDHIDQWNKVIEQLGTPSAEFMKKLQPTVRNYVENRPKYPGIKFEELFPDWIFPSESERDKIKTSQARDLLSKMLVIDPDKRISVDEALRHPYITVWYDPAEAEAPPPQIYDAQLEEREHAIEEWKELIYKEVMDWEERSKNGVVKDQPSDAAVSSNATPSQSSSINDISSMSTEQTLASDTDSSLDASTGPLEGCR

[10] = system: DU-145; test: cells; format: cell-based; conditions: DU-145, 10^−5 M, 48 h
[11] = system: HCT-116; test: cells; format: cell-based; conditions: HCT-116, 10^−5 M, 48 h
[12] = system: NCI-60 panel of tumor cell lines; conditions: for Average G%: average over tested NCI-60 cell lines, 10^−5 M (10 μM), 48 h
[13] = system: SF-268; test: cells; format: cell-based; conditions: SF-268, 10^−5 M, 48 h
[14] = system: SW-620; test: cells; format: cell-based; conditions: SW-620, 10^−5 M, 48 h
[15] = system: RXF 393; test: cells; format: cell-based; conditions: RXF 393, 10^−5 M, 48 h
[16] = system: OVCAR-4; test: cells; format: cell-based; conditions: OVCAR-4, 10^−5 M, 48 h
[17] = system: HCC-2998; test: cells; format: cell-based; conditions: HCC-2998, 10^−5 M, 48 h
[18] = system: SK-OV-3; test: cells; format: cell-based; conditions: SK-OV-3, 10^−5 M, 48 h
[19] = system: HOP-62; test: cells; format: cell-based; conditions: HOP-62, 10^−5 M, 48 h
[20] = system: A549/ATCC; test: cells; format: cell-based; conditions: A549/ATCC, 10^−5 M, 48 h
[21] = system: MOLT-4; test: cells; format: cell-based; conditions: MOLT-4, 10^−5 M, 48 h
[22] = system: SR; test: cells; format: cell-based; conditions: 10^−5 M, 48 h
[23] = system: KM 12; test: cells; format: cell-based; conditions: KM 12, 10^−5 M, 48 h
[24] = system: SK-MEL-28; test: cells; format: cell-based; conditions: SK-MEL-28, 10^−5 M, 48 h
[25] = system: HOP-92; test: cells; format: cell-based; conditions: HOP-92, 10^−5 M, 48 h
[26] = system: T-47D; test: cells; format: cell-based; conditions: T-47D, 10^−5 M, 48 h
[27] = system: MDA-MB-468; test: cells; format: cell-based; conditions: MDA-MB-468, 10^−5 M, 48 h
[28] = target: ERK2 (Rattus norvegicus, UniProt P63086); test: in vitro radioactive kinase assay, Ets-1 phosphorylation by ERK2; format: biochemical
Chain of ERK2 (P63086 whole entry): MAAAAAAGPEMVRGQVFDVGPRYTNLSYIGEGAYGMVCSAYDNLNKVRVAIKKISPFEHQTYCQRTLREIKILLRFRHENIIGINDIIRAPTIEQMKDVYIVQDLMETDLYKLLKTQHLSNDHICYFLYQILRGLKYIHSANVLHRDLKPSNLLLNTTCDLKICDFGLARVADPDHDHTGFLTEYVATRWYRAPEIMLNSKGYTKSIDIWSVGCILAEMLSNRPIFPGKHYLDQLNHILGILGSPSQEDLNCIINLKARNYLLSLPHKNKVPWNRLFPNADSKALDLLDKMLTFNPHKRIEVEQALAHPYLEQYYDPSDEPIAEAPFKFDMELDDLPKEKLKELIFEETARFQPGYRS
Method in brief: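 Activated rat ERK2 (2 nM) was tested with His-Ets-1 (1–138) at 28–30 °C in HEPES pH 7.5 buffer with 11 mM MgCl2, BSA and 5% DMSO. Reactions were started with [γ-32P]ATP (10 or 100 μM).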

[29] = system: NCI-H460; test: cells; format: cell-based; conditions: NCI-H460, 10^−5 M, 48 h
[30] = system: MALME-3M; test: cells; format: cell-based; conditions: MALME-3M, 10^−5 M, 48 h
[31] = system: MCF7; test: cells; format: cell-based; conditions: MCF7, 10^−5 M, 48 h
[32] = system: OVCAR-8; test: cells; format: cell-based; conditions: OVCAR-8, 10^−5 M, 48 h

SMILES	Growth percent (G%) [1] [%]	Growth percent (G%) [2] [%]	Growth percent (G%) [3] [%]	Growth percent (G%) [5] [%]	Growth percent (G%) [6] [%]	Growth percent (G%) [7] [%]	Growth percent (G%) [8] [%]	ability to inhibit JNK2 (in words) [9]	Growth percent (G%) [10] [%]	Growth percent (G%) [11] [%]	Average G% [12] [%]	Growth percent (G%) [13] [%]	Growth percent (G%) [14] [%]	Growth percent (G%) [15] [%]	Growth percent (G%) [16] [%]	Growth percent (G%) [17] [%]	Growth percent (G%) [18] [%]	Growth percent (G%) [19] [%]	Growth percent (G%) [20] [%]	Growth percent (G%) [21] [%]	also measured
Cn1c(=O)c2c(=O)c3c4c(oc3oc2c2ccccc21)C(=O)c1ccccc1C4=O [5a, 5-Methyl-5H-naphthalen[2″,3″:4′,5′]furo[3′,2′:4′,5,6]pyrano [3,2-c]quinoline-6,7,8,13-tetraone]	125.68	100.23	97.56	86.15	101.32	89.61	94.13	did not show any ability to inhibit	81.38	99.77	95.45	101.09	103.1	87.68	97.38	103.64	95.03	80.81	85.17	87.37	IC50 ([4]; read-out: ERK1 IC50, 100 μM ATP, 10 μM Ets-1): 95000 ± 10900 nM; IC50 ([4]; read-out: IC50 towards inhibiting ERK, ERK isoform not given): ≥ 100000 nM; IC50 ([9]; read-out: JNK2 IC50, 2 μM GST-c-Jun (1–221)): > 200000 nM; Growth percent (G%) [22]: 92.01%; Growth percent (G%) [23]: 95.63%; Growth percent (G%) [24]: 107.21%; Growth percent (G%) [25]: 99.17%; Growth percent (G%) [26]: 83.56%; Growth percent (G%) [27]: 64.82%; IC50 ([28]; read-out: ERK2 IC50, 100 μM ATP, 10 μM Ets-1): 108000 ± 12200 nM; IC50 ([28]; read-out: ERK2 IC50 at 100 μM ATP /10mM Ets-1, Table 4, 100 μM ATP /10mM Ets-1): > 100000 nM; Growth percent (G%) [29]: 108.09%; Growth percent (G%) [30]: 113.29%; Growth percent (G%) [31]: 76.73%; Growth percent (G%) [32]: 100.1%
O=C1C(Cl)=C(c2c(O)c3c(=O)n(-c4ccccc4)c4ccccc4c3oc2=O)C(=O)c2ccccc21 [compound 6, 3-(3-Chloro-1,4-dioxo-1,4-dihydronaphthalen-2-yl)-4-hydroxy-6-phenyl-2H-pyrano[3,2-c]quinoline-2,5(6H)-dione]	−14.11	19.65	17.66	38.22	18.38	26.84	66.56	little tendency to inhibit	34.21	41.72	35.49	34.32	18.61	69.20	18.80	42.85	67.28	36.07	37.73	16.13	IC50 ([4]; ERK1 IC50, 100 μM ATP, 10 μM Ets-1): 190 ± 10 nM; IC50 [9]: 4200 ± 900 nM; NCI Cytotoxicity Screening Average G% ([12]; Table 4, 10 μM one-dose screen): 35%; Growth percent (G%) [22]: 11.44%; Growth percent (G%) [23]: 18.86%; Growth percent (G%) [24]: 39.37%; Growth percent (G%) [25]: 80.01%; Growth percent (G%) [26]: 4.47%; Growth percent (G%) [27]: −27.29%; effect of excess Ets-1 (100 μM) on inhibition of ERK2 ([28]; 5 μM inhibitor, 100 μM vs 10 μM Ets-1, 100 μM ATP): did not rescue; IC50 ([28]; ERK2 IC50, 10 μM ATP): 90 nM and 86 nM; IC50 ([28]; ERK2 IC50, 100 μM ATP, 10 μM Ets-1): ~160 nM and 160 nM; IC50 ([28]; ERK2 IC50 at 100 μM ATP /10mM Ets-1, Table 4, 100 μM ATP /10mM Ets-1): 160 ± 20 nM; Growth percent (G%) [29]: 33.57%; Growth percent (G%) [30]: 42.00%; Growth percent (G%) [31]: 51.60%; Growth percent (G%) [32]: 48.24%
